Our source for the MIC values is ChEMBL document CHEMBL4184277, “Substitution of terminal amide with 1H-1,2,3-triazole: Identification of unexpected class of potent antibacterial agents” (2018).

Holding throughout (format): functional
One experiment concerns Bacillus subtilis. In words: Antibacterial activity against Bacillus subtilis ATCC 9372 after 24 hrs by broth microdilution method. Conditions: ATCC 9372, 24 h. Put shortly: (§1)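 Broth microdilution run to the standard NCCLS-recommended procedure, applied to all newly synthesized compounds, with a panel that included four Gram-positive strains.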
A general note: Broth dilution looks for growth in wells or tubes with falling amounts of substance.

The subject of experiment [1] is Staphylococcus aureus. Description: Antibacterial activity against Staphylococcus aureus ATCC 25923 after 24 hrs by broth microdilution method. Conditions: ATCC 25923, 24 h. Put shortly:
as §1

Experiment [2] has as its system Staphylococcus aureus. In words: Antibacterial activity against penicillin-resistant Staphylococcus aureus after 24 hrs by broth microdilution method.
For experiment [3], the system named is Staphylococcus aureus. Description: Antibacterial activity against methicillin-resistant Staphylococcus aureus ATCC 43300 after 24 hrs by broth microdilution method. Conditions: ATCC 43300, 24 h.
Another experiment relates to Escherichia coli. In words: Antibacterial activity against Escherichia coli ATCC 25922 after 24 hrs by broth microdilution method. Conditions: ATCC 25922, 24 h. In a few lines: as §1
The subject of the next experiment is Klebsiella pneumoniae. Description: Antibacterial activity against Klebsiella pneumoniae ATCC 700603 after 24 hrs by broth microdilution method. Conditions: Klebsiella pneumoniae, 700603, 24 h. In a few lines: as §1

≈ marks a conversion by molar mass, not a printed value.

Consider `Clc1ccc(OCCCCOc2cccc(-c3c[nH]nn3)c2)cc1`, for which the MIC in the experiment with Bacillus subtilis, with Staphylococcus aureus [1], against Staphylococcus aureus [2], in the experiment on Staphylococcus aureus [3], in the experiment on Escherichia coli and in the experiment with Klebsiella pneumoniae was > 64 µg/mL in each case.

Take `Fc1ccc(OCc2ccc(Cl)cc2)c(F)c1-c1c[nH]nn1`: the MIC against Bacillus subtilis, in the experiment on Staphylococcus aureus [1], in the experiment on Staphylococcus aureus [2], in the experiment on Staphylococcus aureus [3], with Escherichia coli and in the experiment on Klebsiella pneumoniae was > 64 µg/mL throughout.

As for `O=[N+]([O-])c1ccc(COc2cccc(Cn3cncn3)c2)cc1`, the MIC in the experiment on Bacillus subtilis, in the experiment with Staphylococcus aureus [1], with Staphylococcus aureus [2], in the experiment with Staphylococcus aureus [3], with Escherichia coli and against Klebsiella pneumoniae was > 64 µg/mL in each case.

With `Cc1ccc(COc2cccc(Cn3cncn3)c2)cc1`, the MIC against Bacillus subtilis, against Staphylococcus aureus [1], with Staphylococcus aureus [2], with Staphylococcus aureus [3], with Escherichia coli and with Klebsiella pneumoniae was > 64 µg/mL in each case.

Consider `CCCCC(CC)COc1cccc(-c2cnn(C)n2)c1` (configuration not stated), for which the MIC against Bacillus subtilis, against Staphylococcus aureus [1], in the experiment with Staphylococcus aureus [2], with Staphylococcus aureus [3], in the experiment with Escherichia coli and in the experiment on Klebsiella pneumoniae was > 64 µg/mL throughout.

`c1ccc(COc2cccc(-c3c[nH]nn3)c2)cc1`: the MIC against Bacillus subtilis is > 64 µg/mL; in the experiment with Staphylococcus aureus [1], > 64 µg/mL; with Staphylococcus aureus [2], > 64 µg/mL; in the experiment on Staphylococcus aureus [3], > 64 µg/mL; against Escherichia coli, > 64 µg/mL; in the experiment with Klebsiella pneumoniae it was 64 µg/mL (≈ 255 µM).

For `CCCCC(CC)COc1cccc(-c2cnnn2C)c1` (configuration not stated), the MIC is 64 µg/mL (≈ 223 µM) against Bacillus subtilis; 64 µg/mL (≈ 223 µM) in the experiment with Staphylococcus aureus [1]; > 64 µg/mL in the experiment on Staphylococcus aureus [2]; > 64 µg/mL in the experiment on Staphylococcus aureus [3]; > 64 µg/mL in the experiment on Escherichia coli; 16 µg/mL (≈ 55.7 µM) against Klebsiella pneumoniae.

As to `NC(=O)c1c(F)ccc(OCc2nc3cc(Cl)cnc3s2)c1F`, the MIC is 0.25 µg/mL (≈ 0.703 µM) in the experiment with Bacillus subtilis; 0.5 µg/mL (≈ 1.41 µM) with Staphylococcus aureus [1]; 0.5 µg/mL (≈ 1.41 µM) in the experiment on Staphylococcus aureus [2]; 1 µg/mL (≈ 2.81 µM) against Staphylococcus aureus [3]; > 64 µg/mL in the experiment with Escherichia coli; 0.25 µg/mL (≈ 0.703 µM) with Klebsiella pneumoniae.

As for `Cc1ccc(COc2cccc(-c3c[nH]nn3)c2)cc1`, the MIC against Bacillus subtilis is > 64 µg/mL; against Staphylococcus aureus [1] it was 32 µg/mL (≈ 121 µM); against Staphylococcus aureus [2], > 64 µg/mL; with Staphylococcus aureus [3], > 64 µg/mL; with Escherichia coli, > 64 µg/mL; in the experiment on Klebsiella pneumoniae, > 64 µg/mL.

For `CCOc1cccc(-c2c[nH]nn2)c1`, the minimum inhibitory concentration (MIC) against Bacillus subtilis, in the experiment with Staphylococcus aureus [1], against Staphylococcus aureus [2], against Staphylococcus aureus [3], in the experiment with Escherichia coli and against Klebsiella pneumoniae was > 64 µg/mL each time.

With `Cc1cccc(COc2cccc(-c3c[nH]nn3)c2)c1`, the MIC is 32 µg/mL (≈ 121 µM) in the experiment on Bacillus subtilis; 32 µg/mL (≈ 121 µM) against Staphylococcus aureus [1]; 32 µg/mL (≈ 121 µM) against Staphylococcus aureus [2]; 16 µg/mL (≈ 60.3 µM) with Staphylococcus aureus [3]; > 64 µg/mL in the experiment with Escherichia coli; 32 µg/mL (≈ 121 µM) against Klebsiella pneumoniae.

Consider `Fc1ccc(OCc2cccc(Cl)c2)c(F)c1-c1c[nH]nn1`, for which the MIC against Bacillus subtilis is 16 µg/mL (≈ 49.7 µM); against Staphylococcus aureus [1], 16 µg/mL (≈ 49.7 µM); against Staphylococcus aureus [2], 16 µg/mL (≈ 49.7 µM); against Staphylococcus aureus [3], 8 µg/mL (≈ 24.9 µM); with Escherichia coli, > 64 µg/mL; against Klebsiella pneumoniae, > 64 µg/mL.

On to `CCCCC(CC)COc1cccc(-c2ncno2)c1` (racemic), for which the MIC in the experiment with Bacillus subtilis, against Staphylococcus aureus [1], against Staphylococcus aureus [2], with Staphylococcus aureus [3], in the experiment on Escherichia coli and with Klebsiella pneumoniae was > 64 µg/mL each time.

As to `CCCCC(CC)COc1ccc(F)c(C(N)=O)c1F` (configuration not stated), the minimum inhibitory concentration (MIC) against Bacillus subtilis was 2 µg/mL (≈ 7.01 µM); in the experiment with Staphylococcus aureus [1], 4 µg/mL (≈ 14 µM); against Staphylococcus aureus [2] it was 8 µg/mL (≈ 28 µM); with Staphylococcus aureus [3] it was 2 to 4 µg/mL (≈ 7.01 to 14 µM); with Escherichia coli it was > 64 µg/mL; in the experiment on Klebsiella pneumoniae it was 4 µg/mL (≈ 14 µM).

On to `CCCCC(CC)COc1cccc(Cn2cnnn2)c1` (racemic), for which the MIC was > 64 µg/mL in the experiment on Bacillus subtilis; > 64 µg/mL in the experiment on Staphylococcus aureus [1]; > 64 µg/mL with Staphylococcus aureus [2]; > 64 µg/mL against Staphylococcus aureus [3]; > 64 µg/mL against Escherichia coli; 8 µg/mL (≈ 27.7 µM) with Klebsiella pneumoniae.

Take `CCCCC(CC)COc1ccc(F)c(-c2c[nH]nn2)c1F` (racemic): the MIC in the experiment on Bacillus subtilis is 4 µg/mL (≈ 12.9 µM); in the experiment with Staphylococcus aureus [1] it was 8 µg/mL (≈ 25.9 µM); against Staphylococcus aureus [2], 8 µg/mL (≈ 25.9 µM); in the experiment on Staphylococcus aureus [3] it was 4 µg/mL (≈ 12.9 µM); in the experiment with Escherichia coli, > 64 µg/mL; against Klebsiella pneumoniae it was 8 µg/mL (≈ 25.9 µM).

Consider `CCCCC(CC)COc1cccc(-c2cn(C)nn2)c1` (configuration not stated), for which the MIC in the experiment with Bacillus subtilis was 32 µg/mL (≈ 111 µM); with Staphylococcus aureus [1], 64 µg/mL (≈ 223 µM); against Staphylococcus aureus [2], > 64 µg/mL; against Staphylococcus aureus [3] it was 32 µg/mL (≈ 111 µM); in the experiment with Escherichia coli, > 64 µg/mL; in the experiment with Klebsiella pneumoniae, 4 µg/mL (≈ 13.9 µM).

Take `Clc1ccc(COc2cccc(Cn3cncn3)c2)cc1`: the MIC against Bacillus subtilis was > 64 µg/mL; in the experiment on Staphylococcus aureus [1], > 64 µg/mL; in the experiment on Staphylococcus aureus [2] it was > 64 µg/mL; against Staphylococcus aureus [3], > 64 µg/mL; in the experiment with Escherichia coli, > 64 µg/mL; in the experiment on Klebsiella pneumoniae, 64 µg/mL (≈ 214 µM).

Regarding `Fc1ccc(OCc2nc3cc(Cl)cnc3s2)c(F)c1-c1c[nH]nn1`, the MIC in the experiment with Bacillus subtilis, with Staphylococcus aureus [1], against Staphylococcus aureus [2], in the experiment with Staphylococcus aureus [3], against Escherichia coli and against Klebsiella pneumoniae was > 64 µg/mL each time.

Consider `Clc1cccc(COc2cccc(Cn3cnnn3)c2)c1`, for which the MIC against Bacillus subtilis, against Staphylococcus aureus [1], in the experiment with Staphylococcus aureus [2], against Staphylococcus aureus [3], against Escherichia coli and against Klebsiella pneumoniae was > 64 µg/mL each time.

Consider `CCCCC(CC)COc1cccc(-c2nnco2)c1` (racemic), for which the MIC in the experiment on Bacillus subtilis was 16 µg/mL (≈ 58.3 µM); in the experiment on Staphylococcus aureus [1] it was 32 µg/mL (≈ 117 µM); in the experiment with Escherichia coli, > 64 µg/mL; in the experiment with Klebsiella pneumoniae, 16 µg/mL (≈ 58.3 µM).

`Fc1ccc(OCc2nc(-c3ccc(Cl)cc3)c(Br)o2)c(F)c1-c1c[nH]nn1`: the MIC in the experiment on Bacillus subtilis, in the experiment on Staphylococcus aureus [1], with Staphylococcus aureus [2], with Staphylococcus aureus [3], in the experiment with Escherichia coli and against Klebsiella pneumoniae was > 64 µg/mL throughout.

As to `Fc1cccc(COc2ccc(F)c(-c3c[nH]nn3)c2F)c1`, the MIC against Bacillus subtilis was > 64 µg/mL; against Staphylococcus aureus [1], 64 µg/mL (≈ 210 µM); in the experiment on Staphylococcus aureus [2], 64 µg/mL (≈ 210 µM); against Staphylococcus aureus [3], > 64 µg/mL; in the experiment with Escherichia coli, > 64 µg/mL; against Klebsiella pneumoniae, > 64 µg/mL.

Turning to `Clc1cccc(COc2cccc(Cn3cncn3)c2)c1`, the MIC with Bacillus subtilis is > 64 µg/mL; in the experiment with Staphylococcus aureus [1], > 64 µg/mL; with Staphylococcus aureus [2], > 64 µg/mL; in the experiment with Staphylococcus aureus [3] it was > 64 µg/mL; in the experiment on Escherichia coli it was > 64 µg/mL; with Klebsiella pneumoniae, 64 µg/mL (≈ 214 µM).

On to `Clc1cccc(COc2cccc(-c3c[nH]nn3)c2)c1`, for which the MIC with Bacillus subtilis was 16 µg/mL (≈ 56 µM); in the experiment with Staphylococcus aureus [1] it was 16 µg/mL (≈ 56 µM); against Staphylococcus aureus [2] it was 32 µg/mL (≈ 112 µM); with Staphylococcus aureus [3], 16 µg/mL (≈ 56 µM); with Escherichia coli, > 64 µg/mL; in the experiment on Klebsiella pneumoniae, 16 µg/mL (≈ 56 µM).

Turning to `Cc1cccc(COc2cccc(Cn3cncn3)c2)c1`, the MIC with Bacillus subtilis, against Staphylococcus aureus [1], against Staphylococcus aureus [2], with Staphylococcus aureus [3], in the experiment with Escherichia coli and in the experiment on Klebsiella pneumoniae was > 64 µg/mL throughout.

On to `NC(=O)c1c(F)ccc(OCC2COc3ccc(Cl)cc3O2)c1F` (configuration not stated), for which it took 0.5 µg/mL (≈ 1.41 µM) to inhibit growth against Staphylococcus aureus [3] (MIC).

In the case of `Clc1ccc(COc2cccc(-c3c[nH]nn3)c2)cc1`, the minimum inhibitory concentration (MIC) in the experiment on Bacillus subtilis, in the experiment with Staphylococcus aureus [1], in the experiment on Staphylococcus aureus [2], in the experiment on Staphylococcus aureus [3], against Escherichia coli and against Klebsiella pneumoniae was > 64 µg/mL in each case.

With `NC(=O)c1c(F)ccc(OCc2nc(-c3ccc(Cl)cc3)c(Br)o2)c1F`, it took 0.06 µg/mL (≈ 0.135 µM) to inhibit growth against Staphylococcus aureus [3] (MIC).

Consider `O=c1[nH]nc(-c2cccc(OCc3ccccc3)c2)o1`, for which the minimum inhibitory concentration (MIC) against Bacillus subtilis, against Staphylococcus aureus [1], with Staphylococcus aureus [2], against Staphylococcus aureus [3], against Escherichia coli and against Klebsiella pneumoniae was > 64 µg/mL in each case.

Turning to `Cc1ccc(COc2ccc(F)c(-c3c[nH]nn3)c2F)cc1`, the MIC with Bacillus subtilis was 32 µg/mL (≈ 106 µM); against Staphylococcus aureus [1], 32 µg/mL (≈ 106 µM); in the experiment on Staphylococcus aureus [2] it was 32 µg/mL (≈ 106 µM); in the experiment with Staphylococcus aureus [3], 16 µg/mL (≈ 53.1 µM); against Escherichia coli it was > 64 µg/mL; in the experiment with Klebsiella pneumoniae, > 64 µg/mL.

Regarding `CCCCC(CC)COc1cccc(C(N)=O)c1` (racemic), the MIC in the experiment with Bacillus subtilis is 16 µg/mL (≈ 64.2 µM); in the experiment on Staphylococcus aureus [1], 16 µg/mL (≈ 64.2 µM); against Staphylococcus aureus [2], 16 µg/mL (≈ 64.2 µM); against Staphylococcus aureus [3], 16 µg/mL (≈ 64.2 µM); against Escherichia coli it was > 64 µg/mL; with Klebsiella pneumoniae it was 8 µg/mL (≈ 32.1 µM).

As to `Cc1cccc(COc2ccc(F)c(-c3c[nH]nn3)c2F)c1`, the MIC against Bacillus subtilis is 32 µg/mL (≈ 106 µM); in the experiment on Staphylococcus aureus [1], 32 µg/mL (≈ 106 µM); with Staphylococcus aureus [2] it was 32 µg/mL (≈ 106 µM); with Staphylococcus aureus [3], 16 µg/mL (≈ 53.1 µM); in the experiment with Escherichia coli, > 64 µg/mL; against Klebsiella pneumoniae, 64 µg/mL (≈ 212 µM).

For `Fc1ccc(OCCCCOc2ccc(Cl)cc2)c(F)c1-c1c[nH]nn1`, the MIC in the experiment with Bacillus subtilis, against Staphylococcus aureus [1], against Staphylococcus aureus [2], against Staphylococcus aureus [3], in the experiment with Escherichia coli and against Klebsiella pneumoniae was > 64 µg/mL each time.

As usually defined, the MIC is the least concentration at which growth counts as inhibited. Low values mean inhibition by little substance, high ones a need for much substance.
